Each block holds one compound with its values, some of them ahead of it.
How the values were obtained:
Cytochrome P450 3A4 [1] = target: T1, Cytochrome P450 3A4 (Homo sapiens, UniProt P08684); assay: Inhibition of human CYP3A4; format: ADME
Cytochrome P450 3A4 [2] = target: T1, Cytochrome P450 3A4; assay: Inhibition of human CYP3A4 in human liver microsomes preincubated with NADPH; format: ADME, Microsome
[3] = target: Hepatocyte growth factor receptor (Homo sapiens, UniProt P08581); assay: Inhibition of c-Met by HTRF assay
CYP3A4 = CYP3A4 (Homo sapiens, UniProt P08684); assay: Selective ratio of human CYP3A4 IC50 to human CYP3A4 IC50 with pre-incubation; format: ADME; conditions: read-out: Ratio IC50
[4] = AUC (0 to 24 hrs) in mouse at ED50, po; format: ADME, organism-based; design: time < 24 hr, route oral; conditions: plasma
Outline: (§1)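 NIH3T3 cells transfected with human TPR-Met, implanted as xenograft in mice. Dosing by oral gavage once daily at 3, 10, 30 and 100 mg/kg for 22 days, starting 24 h after tumor cell implantation. Vehicle: 2% HMPC, 1% Tween in water pH 2.2 w/MSA. Tumor growth and body weight followed; n = 12 per group, mean ± standard error. AUC(0-24) taken at ED50 and ED90.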

[5] = AUC (0 to 24 hrs) in mouse at ED90, po; format: ADME, organism-based; design: time < 24 hr, route oral; conditions: plasma; outline: as §1
[6] = Intrinsic clearance in rat liver microsomes; format: ADME, Microsome
Outline: (§2)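 Intrinsic clearance was measured in vitro in rat, mouse and human liver microsomes.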

[7] = Intrinsic clearance in mouse liver microsomes; format: ADME, Microsome; outline: as §2
[8] = Intrinsic clearance in human liver microsomes; format: ADME, Microsome; outline: as §2
[9] = Plasma protein binding in rat at 5 ug/ml; format: ADME, cell-free; conditions: read-out: PPB (converted)
Outline: (§3)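 Plasma protein binding was measured by equilibrium dialysis at 5 µg/mL.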

[10] = Clearance in Sprague-Dawley rat at 0.25 mg/kg, iv in 20% hydroxypropyl beta-cyclodextrin in water pH 3.5 w/MSA vehicle; format: ADME, organism-based; design: dose 0.25 mg/kg, route intravenous; conditions: in vivo
Outline: (§4)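 Male Sprague-Dawley rats, n=3, dosed intravenously at 0.25 mg/kg in 20% hydroxypropyl beta-cyclodextrin in water (pH 3.5, adjusted with MSA). In the same study, a separate oral arm used 2 mg/kg in 2% HMPC/1% Tween in water (pH 2.2, HCl) to derive bioavailability.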

[11] = Volume of distribution at steady state in Sprague-Dawley rat at 0.25 mg/kg, iv in 20% hydroxypropyl beta-cyclodextrin in water pH 3.5 w/MSA vehicle; format: ADME, organism-based; design: dose 0.25 mg/kg, route intravenous; conditions: in vivo, read-out: Vdss
Outline: (§5)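 Male Sprague-Dawley rats, n=3. Intravenous dosing at 0.25 mg/kg in DMSO or in 20% hydroxypropyl beta-cyclodextrin in water pH 3.5 w/MSA. Oral dosing at 2 mg/kg in 2% HMPC, 1% Tween in water pH 2.2 w/HCl.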

[12] = Half life in Sprague-Dawley rat at 0.25 mg/kg, iv in 20% hydroxypropyl beta-cyclodextrin in water pH 3.5 w/MSA vehicle; format: ADME, organism-based; design: dose 0.25 mg/kg, route intravenous; conditions: in vivo; outline: as §4
[13] = AUC (0 to infinity) in Sprague-Dawley rat at 2 mg/kg, po; format: ADME, organism-based; design: time infinity, dose 2 mg/kg, route oral; conditions: plasma; outline: as §5
[14] = Oral bioavailability in Sprague-Dawley rat at 2 mg/kg; format: ADME, organism-based; conditions: in vivo; outline: as §5
[15] = target: Voltage-gated inwardly rectifying potassium channel KCNH2 (Homo sapiens, UniProt Q12809); assay: Inhibition of human ERG
Heart = assay: Cardiotoxicity in rabbit heart assessed as electrocardiographic parameters up to 3 uM; format: toxicity, tissue-based, Oryctolagus cuniculus
Mus musculus [16] = species: Mus musculus; assay: Inhibition of HGF-induced c-Met phosphorylation in BALB/c mouse liver after 6 hrs by electrochemiluminescent assay; format: functional
Outline: (§6)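 Mice were given 30 mg/kg by oral gavage in 2% HMPC, 1% Tween in water pH 2.2 w/MSA, then challenged with HGF. HGF-induced c-Met phosphorylation in liver was quantified at several time points. Plasma and liver drug levels were measured alongside. n = 3, mean ± standard deviation.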

Mus musculus [17] = species: Mus musculus; assay: Inhibition of HGF-induced c-Met phosphorylation in BALB/c mouse plasma after 6 hrs by electrochemiluminescent assay; format: functional; outline: as §6
Mus musculus [18] = assay: Inhibition of HGF-induced c-Met phosphorylation in BALB/c mouse liver at 30 mg/kg, po after 12 hrs by electrochemiluminescent assay; format: functional; outline: as §6
NIH3T3 = assay: Antitumor activity against TPR-Met expressing NIH/3T3 xenografted in mouse dosed po over 22 days q.d; format: functional; conditions: 528 h; outline: as §1
Mus musculus [19] = assay: Toxicity in mouse xenografted with TPR-Met expressing NIH/3T3 up to 100 mg/kg, po over 22 days q.d; format: organism-based, NIH3T3; design: dose 100 mg/kg, route oral; conditions: in vivo, 528 h; outline: as §1
Homo sapiens = species: Homo sapiens; assay: Plasma protein binding in human at 5 ug/ml; conditions: read-out: PPB (converted)
[20] = Plasma protein binding in mouse at 5 ug/ml; format: ADME, cell-free; conditions: read-out: PPB (converted); outline: as §3
[21] = Clearance in Sprague-Dawley rat at 0.25 mg/kg, iv in DMSO vehicle; format: ADME, organism-based; design: dose 0.25 mg/kg, route intravenous; conditions: in vivo; outline: as §5
[22] = Volume of distribution at steady state in Sprague-Dawley rat at 0.25 mg/kg, iv in DMSO vehicle; format: ADME, organism-based; design: dose 0.25 mg/kg, route intravenous; conditions: in vivo, read-out: Vdss; outline: as §5
[23] = Half life in Sprague-Dawley rat at 0.25 mg/kg, iv in DMSO vehicle; format: ADME, organism-based; design: dose 0.25 mg/kg, route intravenous; conditions: in vivo; outline: as §5

SMILES: COc1ccc2c(OCc3nnc4ccc(-c5cc(F)cc(F)c5)nn34)ccnc2c1
IC50 (Cytochrome P450 3A4 [1]): > 50 µM
IC50 (Cytochrome P450 3A4 [2]): 8.3 µM

SMILES: COc1ccc2c(OCc3nnc4ccc(-c5cc(F)c(F)c(F)c5)nn34)ccnc2c1
IC50 [3]: 0.005 µM
IC50 (Cytochrome P450 3A4 [1]): 29 µM
IC50 (Cytochrome P450 3A4 [2]): 2 µM
IC50 shift (CYP3A4): 14

SMILES: COc1ccc2c(OCc3nnc4ccc(-c5ccc(F)c(F)c5)nn34)ccnc2c1
IC50 (Cytochrome P450 3A4 [1]): > 50 µM
IC50 (Cytochrome P450 3A4 [2]): 6.4 µM

SMILES: COc1cnc2c(NCc3nnc4ccc(-c5ccc(F)c(F)c5)nn34)ccnc2c1
IC50 (Cytochrome P450 3A4 [1]): > 50 µM
IC50 (Cytochrome P450 3A4 [2]): 9.1 µM

SMILES: COc1cnc2c(NCc3nnc4ccc(-c5cc(C)ns5)nn34)ccnc2c1
AUC(0-t) at 24 h [4]: 0.43 µM·h
AUC(0-t) at 24 h [5]: 4.7 µM·h
IC50 (Cytochrome P450 3A4 [1]): > 50 µM
IC50 (Cytochrome P450 3A4 [2]): 26 µM
microsomal CLint [6]: 59 µL/min/mg
microsomal CLint [7]: 60 µL/min/mg
microsomal CLint [8]: 24 µL/min/mg
fraction unbound at 5 ug/ml [9]: 0.007
clearance [10]: 3.08 mL/min/kg
Vd [11]: 0.303 L/kg
half-life [12]: 1.76 h
AUC(0-inf) [13]: 3500 ng·h/mL
bioavailability [14]: 30.5%
Ki [15]: 1.6 µM
Activity (Heart): Non-toxic
EC90 (Mus musculus [16]): 1.8 µM
EC90 (Mus musculus [17]): 0.136 µM
inhibition in vivo at 30 mg/kg (Mus musculus [18]): > 50%
ED50 (NIH3T3): 3.3 mg/kg
ED90 (NIH3T3): 22 mg/kg
Activity (Mus musculus [19]): Non-toxic
fraction unbound at 5 ug/ml (Homo sapiens): 0.025

SMILES: COc1ccc2c(SCc3nnc4ccc(-c5ccccc5)nn34)ccnc2c1
IC50 [3]: > 6.67 µM
IC50 (Cytochrome P450 3A4 [1]): 4.5 µM
IC50 (Cytochrome P450 3A4 [2]): 7 µM
IC50 shift (CYP3A4): 0.64

SMILES: COc1ccc2c(O[C@@H](C)c3nnc4ccc(-c5ccccc5)nn34)ccnc2c1
IC50 (Cytochrome P450 3A4 [1]): 14 µM
IC50 (Cytochrome P450 3A4 [2]): 3.9 µM

Continued, in another order:

IC50 (Cytochrome P450 3A4 [1]): > 50 µM
IC50 (Cytochrome P450 3A4 [2]): 16 µM
SMILES: COc1cnc2c(NCc3nnc4ccc(-c5cc(F)c(F)c(F)c5)nn34)ccnc2c1

IC50 (Cytochrome P450 3A4 [1]): 18 µM
IC50 (Cytochrome P450 3A4 [2]): 8.9 µM
SMILES: COc1ccc2c(O[C@H](C)c3nnc4ccc(-c5ccccc5)nn34)ccnc2c1

IC50 [3]: 1.37 µM
IC50 (Cytochrome P450 3A4 [1]): > 50 µM
IC50 (Cytochrome P450 3A4 [2]): 50 µM
SMILES: COc1ccc2c(NCc3nnc4ccc(-c5ccccc5)nn34)ccnc2c1
IC50 shift (CYP3A4): > 1

IC50 (Cytochrome P450 3A4 [1]): 17 µM
IC50 (Cytochrome P450 3A4 [2]): 4.8 µM
SMILES: COc1ccc2c(OCc3nnc4ccc(-c5cc(C)ns5)nn34)ccnc2c1

IC50 (Cytochrome P450 3A4 [1]): > 50 µM
IC50 (Cytochrome P450 3A4 [2]): 29 µM
microsomal CLint [6]: 53 µL/min/mg
microsomal CLint [7]: 49 µL/min/mg
microsomal CLint [8]: 47 µL/min/mg
fraction unbound at 5 ug/ml [9]: 0.002
fraction unbound at 5 ug/ml [20]: 0.023
clearance [21]: 0.717 mL/min/kg
Vd [22]: 0.201 L/kg
half-life [23]: 3.84 h
AUC(0-inf) [13]: 31100 ng·h/mL
bioavailability [14]: 62%
fraction unbound at 5 ug/ml (Homo sapiens): 0.008
SMILES: COc1cnc2c(NCc3nnc4ccc(-c5cc(F)cc(F)c5)nn34)ccnc2c1
Ki [15]: 0.2 µM

Reference: ChEMBL document CHEMBL1156101, “Discovery and optimization of potent and selective triazolopyridazine series of c-Met inhibitors” (Bioorg Med Chem Lett, 2009)
